The values below come from ChEMBL document CHEMBL3044677, “Metabolism and metabolites of dithiocarbamates in the plant pathogenic fungus Leptosphaeria maculans” (J Agric Food Chem, 2012).

The subject of data set [1] is Plenodomus lingam. Kind of data set: Antifungal activity against Leptosphaeria maculans isolate BJ-125/UAMH-9410 assessed as mycelial growth inhibition at 0.1 mM incubated under constant light for 5 days by mycelial radial growth bioassay. Format: functional. The conditions noted are these: for inhibition of growth at 100 µM: isolate BJ-125/UAMH-9410, 120 h, read-out: GI. The gist of the method:
(§1)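 Mycelial radial growth assay. L. maculans (BJ125 or UAMH-9410) was grown on V8 agar. A 4 mm plug cut from 7-day-old V8 plates was placed upside down at the centre of PDA wells (33 mm) containing compound dissolved in CH3CN. Controls held 1% CH3CN in PDA. Plates were incubated under constant light for 5 days. Mycelial diameter was measured, and % inhibition = 100 − [(amended/control diameter) × 100]. Triplicate, at least twice; mean ± SD.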

Data set [2] has as its system Plenodomus lingam. Kind of data set: Antifungal activity against Leptosphaeria maculans isolate BJ-125/UAMH-9410 assessed as mycelial growth inhibition at 0.2 mM incubated under constant light for 5 days by mycelial radial growth bioassay. The conditions noted are these: isolate BJ-125/UAMH-9410, 120 h, read-out: GI. Format: functional. The gist of the method: as §1

For data set [3], the system named is Plenodomus lingam. Kind of data set: Antifungal activity against Leptosphaeria maculans isolate BJ-125/UAMH-9410 assessed as mycelial growth inhibition at 0.5 mM incubated under constant light for 5 days by mycelial radial growth bioassay. In kind it is functional. To be noted: isolate BJ-125/UAMH-9410, 120 h, read-out: GI. The procedure, abridged:
as §1

Data set [4] is described as follows: Drug metabolism in Leptosphaeria maculans isolate BJ-125 assessed as drug recovery at 0.10 mM after 24 hr by HPLC analysis. In kind it is ADME, organism-based. To be noted: plenodomus lingam, Leptosphaeria maculans isolate BJ-125 (fungus); read-out: Drug recovery. The procedure, abridged:
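Minimal medium (50 mL) was inoculated with isolate BJ-125 spores (106/mL) and shaken at 120 rpm, 23 °C, under constant light. After 2 days, compound in CH3CN was added (final 0.10 mM), also to noninoculated medium as a stability control. Broth samples taken up to 72 h were extracted with EtOAc and quantified by HPLC-DAD against calibration curves; basified broth was extracted with CHCl3/MeOH for amines. At least three independent experiments ± SD.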

Each structure is given as a SMILES string. The source made the active and inactive calls. The calls are words filed in the database; no cut-off is given here.

For `COn1c(CN)cc2ccccc21`, the “growth inhibition (GI)” value in data set [1] was “inactive”. For the same molecule, the inhibition of growth at 200 µM in data set [2] came to 8%. Besides, the inhibition of growth at 500 µM in data set [3] was found to be 19%.

Take `COn1c(CNC(C)=O)cc2ccccc21`: the inhibition of growth at 100 µM in data set [1] came to 4%. In addition, the inhibition of growth at 200 µM in data set [2] worked out at 11%. For the same molecule, the inhibition of growth at 500 µM in data set [3] is 15%.

`CC(=O)NCc1ccc(-c2ccccc2)cc1`: the inhibition of growth at 100 µM in data set [1] was determined as 9%. Besides, the inhibition of growth at 200 µM in data set [2] came to 17%. Besides, the inhibition of growth at 500 µM in data set [3] was 30%.

As for `NCCCc1c[nH]c2ccccc12`, the “growth inhibition (GI)” value in data set [1] is “inactive”. In data set [2], the inhibition of growth at 200 µM was determined as 14%. Moreover, the inhibition of growth at 500 µM in data set [3] was found to be 27%.

With `CC(=O)NCCCc1c[nH]c2ccccc12`, the inhibition of growth at 100 µM in data set [1] was 10%. In addition, the inhibition of growth at 200 µM in data set [2] turned out to be 13%. Besides, the inhibition of growth at 500 µM in data set [3] amounted to 24%.

With `OCCCc1c[nH]c2ccccc12`, the inhibition of growth at 100 µM in data set [1] came out at 7%. Further, the inhibition of growth at 200 µM in data set [2] stood at 14%. Also, the inhibition of growth at 500 µM in data set [3] was determined as 18%.

Turning to `CSC(=S)NCc1ccc(-c2ccccc2)cc1`, the remaining at 24 h, 100 µM in data set [4] is less than 5%. Moreover, the inhibition of growth at 100 µM in data set [1] turned out to be 14%. Also, the inhibition of growth at 200 µM in data set [2] worked out at 32%. Further, the inhibition of growth at 500 µM in data set [3] was found to be 46%.

Take `CSC(=S)OCCCc1c[nH]c2ccccc12`: in data set [1], the inhibition of growth at 100 µM is 5%. Also, the inhibition of growth at 200 µM in data set [2] was determined as 18%. The inhibition of growth at 500 µM in data set [3] turned out to be 31%.

Take `CC(=O)NCc1cc2ccccc2[nH]1`: the inhibition of growth at 100 µM in data set [1] amounted to 7%. For the same molecule, in data set [2], the inhibition of growth at 200 µM was found to be 18%. In addition, in data set [3], the inhibition of growth at 500 µM stood at 33%.

Regarding `CS/C(S)=N/CCCc1c[nH]c2ccccc12`, the remaining at 24 h, 100 µM in data set [4] amounted to 37%. For the same molecule, in data set [1], the inhibition of growth at 100 µM stood at 21%. In addition, the inhibition of growth at 200 µM in data set [2] is 46%. In addition, the inhibition of growth at 500 µM in data set [3] is 67%.

For the molecule `COn1c(CNC(=S)SC)cc2ccccc21` [1-METHOXYISOBRASSININ], the remaining at 24 h, 100 µM in data set [4] is 47%. The inhibition of growth at 100 µM in data set [1] was determined as 7%. Besides, the inhibition of growth at 200 µM in data set [2] amounted to 15%. For the same molecule, the inhibition of growth at 500 µM in data set [3] is 34%.

In the case of `NCc1cc2ccccc2[nH]1` [2-INDOLYLMETHANAMINE], in data set [1], the “growth inhibition (GI)” value is “inactive”. Further, the inhibition of growth at 200 µM in data set [2] stood at 19%. The inhibition of growth at 500 µM in data set [3] was found to be 33%.

Take `c1ccc2[nH]cnc2c1` [BENZIMIDAZOLE]: the inhibition of growth at 100 µM in data set [1] turned out to be 11%. Moreover, the inhibition of growth at 200 µM in data set [2] came to 20%. For the same molecule, the inhibition of growth at 500 µM in data set [3] amounted to 35%.

For the molecule `CSC(=S)NCc1c[nH]c2ccccc12` [BRASSININ], the remaining at 24 h, 100 µM in data set [4] is less than 5%. For the same molecule, the inhibition of growth at 100 µM in data set [1] worked out at 10%. In addition, the inhibition of growth at 200 µM in data set [2] came to 21%. The inhibition of growth at 500 µM in data set [3] is 55%.

As for `CSC(=S)NCc1cc2ccccc2[nH]1` [ISOBRASSININ], the remaining at 24 h, 100 µM in data set [4] is less than 5%. Moreover, the inhibition of growth at 100 µM in data set [1] turned out to be 13%. Besides, in data set [2], the inhibition of growth at 200 µM came to 22%. In addition, the inhibition of growth at 500 µM in data set [3] came to 43%.

As to `CSC(=S)NCCc1c[nH]c2ccccc12` [METHYL TRYPTAMINEDITHIOCARBAMATE], the remaining at 24 h, 100 µM in data set [4] stood at 55%. In data set [1], the inhibition of growth at 100 µM amounted to 43%. The inhibition of growth at 200 µM in data set [2] worked out at 71%. Moreover, the inhibition of growth at 500 µM in data set [3] came out at 100%.

Regarding `CSC(=S)OCCc1c[nH]c2ccccc12` [METHYL TRYPTOPHOLDITHIOCARBAMATE], in data set [4], the remaining at 24 h, 100 µM is 15%. Further, the inhibition of growth at 100 µM in data set [1] amounted to 7%. The inhibition of growth at 200 µM in data set [2] was determined as 15%. The inhibition of growth at 500 µM in data set [3] turned out to be 32%.

With `CC(=O)NCCc1c[nH]c2ccccc12` [NB-ACETYLTRYPTAMINE], the “growth inhibition (GI)” value in data set [1] was “inactive”. The inhibition of growth at 200 µM in data set [2] is 7%. For the same molecule, the inhibition of growth at 500 µM in data set [3] was found to be 15%.

With `NCCc1c[nH]c2ccccc12` [TRYPTAMINE], the inhibition of growth at 100 µM in data set [1] turned out to be 12%. Further, the inhibition of growth at 200 µM in data set [2] turned out to be 15%. Also, in data set [3], the inhibition of growth at 500 µM was 28%.

As to `OCCc1c[nH]c2ccccc12` [TRYPTOPHOL], the “growth inhibition (GI)” value in data set [1] was “inactive”. Also, the inhibition of growth at 200 µM in data set [2] came out at 16%. In addition, the inhibition of growth at 500 µM in data set [3] stood at 29%.
